Experimental data as given in ChEMBL document CHEMBL4823320, “SAR of novel benzothiazoles targeting an allosteric pocket of DENV and ZIKV NS2B/NS3 proteases” (Bioorg Med Chem, 2021).
Active and inactive are the calls of the source. The rule behind the calls is not given here.

Legend:
[1] = target: Prothrombin (Homo sapiens) (UniProt P00734); experiment: Inhibition of Thrombin (unknown origin) assessed as residual enzyme activity at 20 uM by FRET assay relative to control
Outline: (§1)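 Compound at 20 µM, read every 30 s for 10 min at 25 °C. Residual activity is relative to DMSO control; mean ± SD, ≥3 independent measurements.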

[2] = Chemical stability of compound in cell culture conditions at pH 7.4 HEPES buffer measured after 15 mins by HPLC/MS analysis; type: physicochemical; conditions: read-out: Stabilty
Outline: (§2)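 Compound incubated under simulated cell-assay conditions (HEPES pH 7.4) and analysed by HPLC/MS after 15 min, 90 min and 20 h. Stability is the compound peak integral in the 210 nm UV trace as a fraction of the total integral.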

[3] = Inhibition of Rhodesain (unknown origin) assessed as residual enzyme activity at 20 uM by FRET assay relative to control
Outline: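 Compound at 20 µM, fluorescence read every 30 s for 10 min at 25 °C. Residual activity is relative to DMSO control; mean ± SD, ≥3 independent measurements.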

[4] = target: T1, Genome polyprotein (dengue virus type 2, UniProt P29990); experiment: Binding affinity to DENV2 NS2B-NS3 protease by Dixon plot analysis
Outline: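 Fluorogenic DENV2 NS2B/NS3 assay run in 50 mM Tris pH 9.0, 20% glycerol, 1 mM Chaps, with IC50 determined at several Boc-Gly-Arg-Arg-AMC concentrations (50–200 μM). Kinetic fluorescence read at 25 °C for 10 min. Mode of inhibition assessed and apparent Ki derived by Dixon plot analysis.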

[5] = Chemical stability of compound in tris assay buffer at pH 9 measured after 90 mins by HPLC/MS analysis; type: physicochemical; conditions: pH 9, 1.5 h
Outline: (§3)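 Compound incubated in protease assay buffer (Tris pH 9.0) under simulated assay conditions and analysed by HPLC/MS after 15 min, 90 min and 20 h. Stability is the compound peak integral in the 210 nm UV trace as a proportion of the total integral.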

[6] = target: Urokinase-type plasminogen activator (Homo sapiens) (UniProt P00749); experiment: Inhibition of Urokinase plasminogen activator (unknown origin) assessed as residual enzyme activity at 20 uM by FRET assay relative to control
Outline: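 Urokinase plasminogen activator in 50 mM Tris pH 7.4, 50 mM NaCl, 0.5 mM EDTA with 240 µM Z-Gly-Gly-Arg-AMC. Compound at 20 µM, read every 30 s for 10 min at 25 °C. Residual activity is relative to DMSO control; mean ± SD, ≥3 independent measurements.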

[7] = target: Nonstructural protein 3 (Zika virus, UniProt A0A024AXB9); experiment: Inhibition of ZIKV NS2B-NS3 protease expressed in Escherichia coli BL21(DE3) using Boc-Gly-Arg-Arg-AMC as substrate by FRET assay
Outline: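 His-tagged ZIKV NS2B/NS3 protease in 50 mM Tris pH 9.0, 20% glycerol, 1 mM CHAPS with 100 µM Boc-Gly-Arg-Arg-AMC. Dilution series 0.01–100 µM, read every 30 s for 10 min at 25 °C. IC50 from a four-parameter fit of hydrolysis rate; mean ± SD of ≥3 independent measurements.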

[8] = Chemical stability of compound in tris assay buffer at pH 9 measured after 15 mins by HPLC/MS analysis; type: physicochemical; conditions: pH 9, 0.25 h; outline: as §3
[9] = Chemical stability of compound in cell culture conditions at pH 7.4 HEPES buffer measured after 90 mins by HPLC/MS analysis; type: physicochemical; conditions: read-out: Stabilty; outline: as §2
[10] = Chemical stability of compound in tris assay buffer at pH 9 measured after 20 hrs by HPLC/MS analysis; type: physicochemical; conditions: pH 9, 20 h; outline: as §3
[11] = Chemical stability of compound in cell culture conditions at pH 7.4 HEPES buffer measured after 20 hrs by HPLC/MS analysis; type: physicochemical; conditions: read-out: Stabilty; outline: as §2
[12] = target: T2, Sortase A (Staphylococcus aureus) (UniProt Q9S446); experiment: Inhibition of staphylococcus aureus Sortase A protease assessed as residual enzyme activity at 20 uM by FRET assay relative to control; outline: as §1
T2 sequence (whole entry): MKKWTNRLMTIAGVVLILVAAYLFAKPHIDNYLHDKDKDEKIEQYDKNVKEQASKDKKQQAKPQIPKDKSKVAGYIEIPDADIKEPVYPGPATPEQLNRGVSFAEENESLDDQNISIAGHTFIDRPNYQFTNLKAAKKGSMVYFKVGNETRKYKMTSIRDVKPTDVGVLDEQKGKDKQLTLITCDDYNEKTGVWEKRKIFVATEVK

[13] = system: Severe acute respiratory syndrome coronavirus 2; experiment: Inhibition of SARS-CoV-2 Main protease assessed as residual enzyme activity at 20 uM by FRET assay relative to control
Outline: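 Compound at 20 μM; fluorescence read every 30 s for 10 min at 25 °C. Residual activity expressed relative to DMSO control; mean of ≥3 independent measurements.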

[14] = system: Zika virus; experiment: Antiviral activity against ZIKV H/PF/2013 infected in human Huh7 cells assessed as decrease in viral RNA expression at 10 uM measured up to 96 hrs by renilla luciferase assay; type: functional, organism-based; conditions: Huh-7, time hrs <=96
Outline: (§4)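 Huh7 cells electroporated with in vitro transcribed ZIKV H/PF/2013 subgenomic replicon RNA (Renilla luciferase, coelenterazine substrate). Compound at 10 µM or DMSO is added 4 h post-electroporation in medium with 15 mM HEPES and replenished at 48 h. Lysates are taken at 4, 24, 48, 72 and 96 h and normalized to the 4 h input value. Duplicate reads; mean ± SD, n = 3.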

[15] = target: Chymotrypsin (Homo sapiens) (UniProt Q99895+P17538+P40313+Q6GPI1); experiment: Inhibition of Chymotrypsin (unknown origin) assessed as residual enzyme activity at 20 uM by FRET assay relative to control; type: protein assay
Outline: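 α-Chymotrypsin in 50 mM Tris pH 8.0, 100 mM NaCl with Succ-Leu-Tyr-AMC. Compound at 20 µM, read every 30 s for 10 min at 25 °C. Residual activity is relative to DMSO control; mean ± SD, ≥3 independent measurements.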

[16] = target: T1, Genome polyprotein; experiment: Inhibition of DENV2 NS2B-NS3 protease expressed in Escherichia coli BL21(DE3) using Boc-Gly-Arg-Arg-AMC as substrate by FRET assay
Outline: (§5)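 Recombinant His-tagged NS2B/NS3 protease, expressed in E. coli BL21-Gold (DE3) (1 mM IPTG, 20 °C, 16 h) and purified by Ni affinity and size exclusion. Assayed in 50 mM Tris pH 9.0, 20% glycerol, 1 mM Chaps, with 100 μM Boc-Gly-Arg-Arg-AMC. Fluorescence read every 30 s for 10 min at 25 °C; inhibitor 0.01–100 μM. IC50 from a four-parameter fit of hydrolysis rate; ≥3 independent experiments.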

[17] = target: Trypsin (Homo sapiens) (UniProt P07477+P07478+P35030); experiment: Inhibition of Trypsin (unknown origin) assessed as residual enzyme activity at 20 uM by FRET assay relative to control; type: protein assay
Outline: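 Trypsin in 50 mM Tris pH 8.0, 100 mM NaCl, 5 mM EDTA with 40 µM Z-Phe-Arg-AMC. Compound at 20 µM, read every 30 s for 10 min at 25 °C. Residual activity is relative to DMSO control; mean ± SD, ≥3 independent measurements.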

[18] = system: Huh-7; experiment: Cytotoxicity against human Huh-7 cells assessed as cell viability after 96 hrs by CellTiter-Glo Luminescent cell viability assay; type: cell-based; conditions: huh-7, 96 h
Outline: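 Huh7 cells seeded at 4×10^3 per well and treated one day later with 1.25–40 µM compound or DMSO for 96 h. ATP-based luminescent viability read-out, normalized to untreated cells.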

[19] = system: dengue virus type 2; experiment: Antiviral activity against DENV2 New Guinea C infected in human Huh7 cells assessed as decrease in viral RNA expression at 10 uM measured up to 72 hrs by firefly luciferase assay; type: functional, organism-based; conditions: Huh-7, time hrs <=72
Outline: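 Huh7 cells electroporated with in vitro transcribed DENV2 NGC subgenomic replicon RNA (firefly luciferase), 4×10^6 cells per 10 µg RNA. Compound at 10 µM or DMSO is added 4 h post-electroporation in medium with 15 mM HEPES and replenished at 48 h. Lysates are taken at 4–96 h and replication is expressed relative to the 4 h input value. Duplicate luminometer reads; mean ± SD, n = 3.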

[20] = Inhibition of DENV2 NS2B-NS3 protease T120A/N167Q mutant expressed in Escherichia coli BL21(DE3) using Boc-Gly-Arg-Arg-AMC as substrate by FRET assay; set-up: species or system dengue virus type 2; outline: as §5
[21] = target: Genome polyprotein (dengue virus type 2) (UniProt P29990); experiment: Inhibition of DENV2 NS2B-NS3 protease expressed in Escherichia coli BL21(DE3) using Boc-Gly-Arg-Arg-AMC as substrate at 100 uM by FRET assay
Outline: (§6)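 His-tagged NS2B/NS3 protease, purified by Ni affinity and size exclusion, in 50 mM Tris pH 9.0, 20% glycerol, 1 mM CHAPS with 100 µM Boc-Gly-Arg-Arg-AMC. Fluorescence is read every 30 s for 10 min at 25 °C. Percent inhibition is at a single inhibitor concentration of 20, 100 or 200 µM; ≥3 independent measurements.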

[22] = target: T3, Nonstructural protein 3 (Zika virus) (UniProt A0A024AXB9); experiment: Inhibition of ZIKV NS2B-NS3 protease expressed in Escherichia coli BL21(DE3) using Boc-Gly-Arg-Arg-AMC as substrate at 100 uM by FRET assay; outline: as §6
[23] = target: Genome polyprotein (dengue virus type 2) (UniProt P29990); experiment: Inhibition of DENV2 NS2B-NS3 protease expressed in Escherichia coli BL21(DE3) using Boc-Gly-Arg-Arg-AMC as substrate at 200 uM by FRET assay; outline: as §6
[24] = target: T3, Nonstructural protein 3 (Zika virus); experiment: Inhibition of ZIKV NS2B-NS3 protease expressed in Escherichia coli BL21(DE3) using Boc-Gly-Arg-Arg-AMC as substrate at 200 uM by FRET assay; outline: as §6
[25] = system: Zika virus; experiment: Antiviral activity against ZIKV H/PF/2013 infected in human Huh7 cells assessed as decrease in viral RNA expression at 10 uM measured up to 72 hrs by renilla luciferase assay; type: functional, organism-based; conditions: Huh-7, time hrs <=72; outline: as §4

Row | Structure (SMILES) | Activity [1] [%] | remaining at 0.25 h [2] [%] | Activity [3] [%] | Stabilty [5] [%] | Activity [6] [%] | IC50 [7] [nM] | Stabilty [8] [%] | remaining at 1.5 h [9] [%] | Stabilty [10] [%] | remaining at 20 h [11] [%] | Activity [12] [%] | Activity [13] [%] | Activity [15] [%] | IC50 [16] [µM] | Activity [17] [%] | Activity [18] | Activity [19] | inhibition [23] | inhibition [24] | further results
1 | O=C(Nc1nc2cc(O)c(O)cc2s1)c1ccc(I)cc1 | 65 | 95 | 77 | 83 | 100 | 670 | 83 | 95 | 83 | 95 | 74 | 89 | 79 | 4.38 | 94 | Non-Toxic | Active | – | – | Ki [4]: 7.67 µM; Activity [14]: Active; IC50 [20]: 8.01 µM
2 | O=C(Nc1ccccc1)c1cc2c(O)cc(O)cc2o1 | – | – | – | – | – | – | – | – | – | – | – | – | – | – | – | – | – | – | – | inhibition [21]: 51%; inhibition [22]: 62%
3 | O=C(Nc1nc2cc(O)c(O)cc2s1)C(c1ccccc1)c1ccccc1 | 95 | 95 | 86 | 83 | 62 | 950 | 83 | 95 | 83 | 95 | 73 | 77 | 96 | 11.1 | 85 | Non-Toxic | Active | – | – | –
4 | O=C(Nc1ccccc1)c1cc2cc(O)ccc2o1 | – | – | – | – | – | – | – | – | – | – | – | – | – | – | – | – | – | inactive | inactive | –
5 | COc1cc2nc(NC(=O)C(c3ccccc3)c3ccccc3)sc2cc1OC | – | – | – | – | – | – | – | – | – | – | – | – | – | – | – | – | Active | – | – | Activity [25]: inactive
6 | O=C(Nc1ccccc1)c1cc2cc(O)c(O)cc2o1 | 97 | 95 | 93 | 83 | 91 | 1040 | 83 | 95 | 83 | 95 | 64 | 52 | 58 | 0.69 | 96 | Non-Toxic | Active | – | – | Activity [14]: Active; IC50 [20]: 0.73 µM
7 | O=C(Nc1ccccc1)c1cc2cc([N+](=O)[O-])c(O)cc2o1 | – | – | – | – | – | – | – | – | – | – | – | – | – | – | – | – | – | 19% | 48% | –
8 | O=C(Nc1ccccc1)c1cc2ccc(O)cc2o1 | – | – | – | – | – | – | – | – | – | – | – | – | – | – | – | – | – | inactive | inactive | –
9 | Nc1cc2cc(C(=O)Nc3ccccc3)oc2cc1O | – | – | – | – | – | – | – | – | – | – | – | – | – | – | – | – | – | 34% | 52% | –
10 | COc1cc2nc(NC(=O)c3ccc(I)cc3)sc2cc1OC | – | – | – | – | – | – | – | – | – | – | – | – | – | – | – | – | Active | – | – | –
